Experimental data taken from ChEMBL document CHEMBL3526029, “Disposition and metabolism of GSK2251052 in humans: a novel boron-containing antibiotic” (Drug Metab Dispos, 2013).

Key:
[1] = Drug recovery in healthy human feces at 1500 mg, iv infusion for 1 hr as single dose after 72 hrs; type: ADME, organism-based; conditions: read-out: Drug recovery
[2] = Drug recovery in healthy human feces at 1500 mg, iv infusion for 1 hr as single dose after 144 hrs; type: ADME, organism-based; conditions: read-out: Drug recovery
Blood [3] = experiment: Cmax in healthy human whole blood assessed as radioactivity at 1500 mg, iv infusion for 1 hr as single dose; type: ADME, organism-based; design: dose 1500 mg, route intravenous; conditions: in vivo
How it was run: (§1)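 Six fasted healthy men received 1500 mg [14C]GSK2251052 as a 1-h i.v. infusion. Blood and plasma were sampled from predose to 336 h after infusion start. Radioactivity was counted by LSC; plasma below 870 ng eq/ml was reanalysed by accelerator MS, with predose background subtracted. Noncompartmental analysis used actual sampling times, linear-up/log-down trapezoids and CL = dose/AUC(0-∞).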

Plasma [4] = experiment: Tmax in healthy human plasma assessed as radioactivity at 1500 mg, iv infusion for 1 hr as single dose; type: ADME, organism-based; conditions: in vivo
How it was run: (§2)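 Healthy men got a single 1500 mg [14C] dose by 1 h i.v. infusion. K2EDTA blood was sampled up to 336 h. Radioactivity in blood and plasma was measured by LSC, with AMS for plasma below LLQ. Parent and M3 were measured by LC/MS/MS (5–10,000 ng/ml range). Noncompartmental analysis used actual times, with t1/2 = ln2/λz and Tmax observed directly, timed from infusion start.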

[5] = Drug recovery in healthy human urine at 1500 mg, iv infusion for 1 hr as single dose after 120 to 336 hrs by HPLC method; type: ADME, organism-based; conditions: in the assay text read “0 to 120 hrs” for “120 to 336 hrs”, read-out: Drug recovery
How it was run: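 Urine pooled by weight per subject over 0–120 h; 120–336 h pools from all subjects combined into one composite. Centrifuged at ~21,000g, then supernatant profiled by HPLC (Atlantis T3, ammonium acetate pH 4.5/methanol, 30°C) with radiochemical detection plus MS identification. Results are % of dose, corrected for centrifugation recovery measured by triplicate LSC.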

Blood [6] = experiment: Tmax in healthy human whole blood assessed as radioactivity at 1500 mg, iv infusion for 1 hr as single dose; type: ADME, organism-based; conditions: in vivo; how it was run: as §2
[7] = Drug recovery in healthy human urine at 1500 mg, iv infusion for 1 hr as single dose after 120 hrs; type: ADME, organism-based; conditions: read-out: Drug recovery
[8] = Drug recovery in healthy human feces at 1500 mg, iv infusion for 1 hr as single dose after 336 hrs; type: ADME, organism-based; conditions: read-out: Drug recovery
[9] = Drug recovery in healthy human feces at 1500 mg, iv infusion for 1 hr as single dose after 120 hrs; type: ADME, organism-based; conditions: read-out: Drug recovery
How it was run: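 Feces were collected at 24-h intervals through 336 h after a 1500 mg [14C] i.v. 1-h infusion. Samples were homogenised with water and duplicate aliquots combusted for LSC. For profiling, 0–120 h pools were extracted twice with acetonitrile:methanol:water:formic acid, reconstituted, and analysed by radio-HPLC. Values were reported as % dose.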

Plasma [10] = experiment: Volume of distribution at steady state in healthy human plasma assessed as radioactivity at 1500 mg, iv infusion for 1 hr as single dose; type: ADME, organism-based; conditions: in vivo
How it was run: (§3)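 Healthy males got a 1500 mg [14C] dose as a 1-h IV infusion. K2EDTA blood was taken at serial times to 336 h. Radioactivity in blood and plasma was measured by LSC; plasma below 870 ng eq/ml was re-measured by accelerator mass spectrometry. Vss = CL × MRT, with CL = dose/AUC(0-∞), from noncompartmental analysis on actual times.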

[11] = Drug metabolism in cynomolgus monkey liver S9 fraction assessed as (S)-3-(3-(aminomethyl)-1-hydroxy-1,3-dihydrobenzo[c][1,2]oxaborol-7-yloxy)propanoicacid formation at 50 to 500 uM after 3 hrs by liquid scintillation counting in presence of NAD+ and ADH inhibitor 4-MP; type: ADME, subcellular, Macaca fascicularis; conditions: s9, 3 h
How it was run: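 NAD+ (7.5 mM) incubations of [14C]GSK2251052 with 4 mg/ml monkey liver cytosol or liver S9 in pyrophosphate buffer included 4-MP at 0.6 mM final. Incubations ran in triplicate at 37°C. Extracts were counted by LSC and pooled for radio-HPLC.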

Plasma [12] = experiment: Cmax in healthy human plasma assessed as radioactivity at 1500 mg, iv infusion for 1 hr as single dose; type: ADME, organism-based; design: dose 1500 mg, route intravenous; conditions: in vivo; how it was run: as §1
Blood [13] = experiment: Volume of distribution at steady state in healthy human whole blood assessed as radioactivity at 1500 mg, iv infusion for 1 hr as single dose; type: ADME, organism-based; conditions: in vivo; how it was run: as §3
[14] = Drug metabolism in cynomolgus monkey lung S9 fraction assessed as (S)-3-(3-(aminomethyl)-1-hydroxy-1,3-dihydrobenzo[c][1,2]oxaborol-7-yloxy)propanoicacid formation at 50 to 500 uM after 3 hrs by liquid scintillation counting in presence of NAD+; type: ADME, Macaca fascicularis; conditions: s9, 3 h
How it was run: (§4)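 [14C]GSK2251052 was incubated in triplicate for 1 or 3 h at 37°C with 4 mg/ml S9 (monkey liver, lung or kidney; human liver), liver cytosol or liver microsomes and 7.5 mM NAD+. Buffer was pyrophosphate at pH 7.4, 8.4 or 8.8. Controls lacked cofactor or enzyme. Reactions were quenched with acetonitrile, counted by LSC, and pooled for radio-HPLC.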

Liver cytosol = experiment: Drug metabolism in human liver cytosol assessed as (S)-3-(3-(aminomethyl)-1-hydroxy-1,3-dihydrobenzo[c][1,2]oxaborol-7-yloxy)propanoicacid formation at 50 to 500 uM after 3 hrs by liquid scintillation counting in presence of NAD+; type: ADME; how it was run: as §4
[15] = Drug recovery in healthy human feces at 1500 mg, iv infusion for 1 hr as single dose after 192 hrs; type: ADME, organism-based; conditions: faeces, read-out: Drug recovery
Plasma [16] = experiment: Half life in healthy human plasma assessed as radioactivity at 1500 mg, iv infusion for 1 hr as single dose; type: ADME, organism-based; conditions: in vivo; how it was run: as §2
[17] = Drug recovery in healthy human feces at 1500 mg, iv infusion for 1 hr as single dose after 168 hrs; type: ADME, organism-based; conditions: faeces, read-out: Drug recovery
[18] = Drug metabolism in cynomolgus monkey kidney S9 fraction assessed as (S)-3-(3-(aminomethyl)-1-hydroxy-1,3-dihydrobenzo[c][1,2]oxaborol-7-yloxy)propanoicacid formation at 50 to 500 uM after 3 hrs by liquid scintillation counting in presence of NADPH regeneration system; type: ADME, Macaca fascicularis; conditions: s9, 3 h
[19] = Total drug recovery in healthy human at 1500 mg, iv infusion for 1 hr as single dose after 336 hrs; type: ADME, organism-based; conditions: in vivo, read-out: Drug recovery
How it was run: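 Six healthy adult males, fasted ≥10 h, got one 1500 mg [14C]GSK2251052 dose ([…], 0.56 MBq) as a constant-rate 1-h IV infusion in 0.9% NaCl. Urine was collected at 0–6, 6–12 and 12–24 h, then in 24-h blocks to 336 h; feces in 24-h blocks. Urine was counted directly by LSC; feces were homogenized and combusted in duplicate before LSC. Cumulative recovery is given as mean % of dose.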

Liver microsome = experiment: Drug metabolism in human liver microsomes assessed as (S)-3-(3-(aminomethyl)-1-hydroxy-1,3-dihydrobenzo[c][1,2]oxaborol-7-yloxy)propanoicacid formation at 50 to 500 uM after 3 hrs by liquid scintillation counting in presence of NAD+; type: ADME; how it was run: as §4

dose excreted at 72 h [1]: 4.3% | dose excreted at 144 h [2]: 7.5% | Cmax (Blood [3]): 43700 ng/mL | Tmax (Plasma [4]): 55 min | dose excreted [5]: 28.9% | Tmax (Blood [6]): 55 min | dose excreted at 120 h [7]: 83.4% | dose excreted at 336 h [8]: 7.6% | dose excreted at 120 h [9]: 7.3% | Vdss (Plasma [10]): 348 L | Drug metabolism [11]: metabolite_not_detected | Cmax (Plasma [12]): 24300 ng/mL | Vdss (Blood [13]): 116 L | Drug metabolism [14]: metabolite_not_detected | Drug metabolism (Liver cytosol): metabolite_not_detected | dose excreted at 192 h [15]: 7.6% | t1/2 (Plasma [16]): 96 h | dose excreted at 168 h [17]: 7.6% | Drug metabolism [18]: metabolite_not_detected | dose excreted at 336 h [19]: 98.2% | Drug metabolism (Liver microsome): metabolite_not_detected
Compound: Cl.N[14CH2][C@H]1OB(O)c2c(OCCCO)cccc21
